# Assay outcomes: PubChem BioAssay, several laboratories
# BAP1 inh = inhibitors of BAP1 deubiquitinase, primary screen, biochemical, Ub-AMC fluorescence, kinetic | 72,000 tested, 0.48% active | Ubiquitin carboxyl-terminal hydrolase BAP1 (Homo sapiens), Q92560 | AID 436, 2006 | recombinant BAP1, Ub-AMC hydrolysis fluorescence kinetic; hits give low values | calls only at 20 µM;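 active = activity remaining at or below 50% of control, provided the compound also passes the data quality filters; inactive = the rest, including low values that fail the filters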;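 note: 100% = DMSO wells rate and 0% = substrate alone blank rate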
# Target sequence (Q92560 whole entry, looked up): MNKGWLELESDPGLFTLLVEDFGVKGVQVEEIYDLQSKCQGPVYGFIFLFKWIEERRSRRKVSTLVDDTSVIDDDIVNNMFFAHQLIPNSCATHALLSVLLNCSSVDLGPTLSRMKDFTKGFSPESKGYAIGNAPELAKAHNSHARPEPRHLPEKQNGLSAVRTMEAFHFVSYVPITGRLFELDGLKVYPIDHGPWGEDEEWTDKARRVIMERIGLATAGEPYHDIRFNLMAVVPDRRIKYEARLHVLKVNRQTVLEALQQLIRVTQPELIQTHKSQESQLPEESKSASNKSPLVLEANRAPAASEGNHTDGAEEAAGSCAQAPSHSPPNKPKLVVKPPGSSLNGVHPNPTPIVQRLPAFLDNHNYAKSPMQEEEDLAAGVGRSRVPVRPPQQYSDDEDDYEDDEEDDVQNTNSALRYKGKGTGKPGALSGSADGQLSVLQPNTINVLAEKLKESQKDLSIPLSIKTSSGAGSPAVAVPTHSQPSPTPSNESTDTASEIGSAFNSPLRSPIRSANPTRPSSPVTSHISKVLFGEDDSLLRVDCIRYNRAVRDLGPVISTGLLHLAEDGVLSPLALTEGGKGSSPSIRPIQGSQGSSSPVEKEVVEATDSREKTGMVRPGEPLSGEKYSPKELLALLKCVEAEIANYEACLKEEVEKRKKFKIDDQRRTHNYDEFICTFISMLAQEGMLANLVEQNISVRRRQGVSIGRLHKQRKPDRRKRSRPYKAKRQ
# M1 antag = antagonists of rat M1 muscarinic receptor | Muscarinic acetylcholine receptor M1 (Rattus norvegicus), P08482 | CHO-M1 cells, Fluo-4 calcium, ACh EC80 antagonist mode; hits give low values | B-score at 10 µM | 64,000 tested, 3.4% active;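 active = calcium fluorescence response, raw or row-and-column corrected B-score, differing from the plate sample mean either way at a set confidence level, mostly lower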
# M1 ag = M1 muscarinic receptor agonists, primary screen, CHO-M1 cells, Fluo-4 calcium, agonist mode | Muscarinic acetylcholine receptor M1 | Fluo-4 calcium fluorescence; hits give high values | B-score at 10 µM | 64,000 tested, 3% active | AID 626, 2007;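 active = fluorescence rise, raw or as B-score row- and column-corrected plate score, outside the 99.7% band of its plate's samples, either direction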
# DAT uptake mod = changed hDAT dopamine uptake under cocaine IC80, either direction, primary screen, cocaine antagonist project, cell-based, LLC-PK1 hDAT, [14C]-dopamine uptake, MLSMR; AID 449768, 2010; Sodium-dependent dopamine transporter (Homo sapiens), Q01959; 110,000 tested, 1.3% active; B-score at 10 µM; LLC-PK1 hDAT cells, [14C]-dopamine uptake with cocaine IC80; actives deviate in either direction;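 active = Z score or B-score, a plate-position-corrected score, falls beyond the plate's 99.7% confidence bounds, in either direction; inactive = both scores lie inside the 99.7% bounds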;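 note: scored against the spread of the other compound wells on the same plate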
# D1 allo mod = D1 CRE-luciferase signal change, two-sided – cell-based, HEK293 D1, dopamine EC30, D1 allosteric modulator project, primary screen | 58,000 tested, 5.9% active | B-score at 10 µM | AID 641, 2007 | D(1A) dopamine receptor (Homo sapiens), P21728 | dopamine EC30 potentiation; actives deviate in either direction;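 active = luminescence count or its row- and column-corrected plate score outside the 99.7% band of the plate's sample wells, on either side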
# HEK293 NFkB inh = inhibitors of PMA/ionomycin-induced NF-kB reporter, primary screen, antigen receptor NF-kB inhibitor project, cell-based, HEK-293 luciferase reporter, luminescence; HEK-293 NF-kB luciferase reporter; inhibition, % at 3 µM; 62,000 tested, 0.21% active;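 active = inhibition above the mean of all tested compounds plus 3 SD, cut at about 40% in these data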;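 note: 0% = stimulated DMSO wells and 100% = 10 µM reference inhibitor 5653914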
#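 Timing: 1 h pretreatment, 16 h stimulation, 37 °C; system: HEK-293 cells with stable firefly luciferase reporter driven by four HIV NF-kB elements; doses: 3 µM once, 0.30% DMSO; measured by: luciferase luminescence; control set: DMSO and 10 µM reference inhibitor; repeats: single test; reagent: PMA plus ionomycin mix as NF-kB-activating stimulus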
# * = called active by the depositor; i = inactive; . = no result shown; + = active, no number. Rows were chosen to be rich in hits. Some 7.2% of all compounds tested hit in one or more screens of this group.
SMILES,BAP1 inh,M1 antag,M1 ag,DAT uptake mod,D1 allo mod,HEK293 NFkB inh
CCOC(=O)N1CCC(Nc2c(N3CCN(c4cc(Cl)ccc4C)CC3)c(=O)c2=O)CC1,i,-0.602,-0.986,0.996,-1.44,25.0
COc1cc(OC)cc(C(=O)NC2CCN(CC(=O)Nc3cccc4ccccc34)CC2)c1,.,.,.,3.52*,.,.
O=C(Oc1cccnc1)c1cccnc1,i,.,.,.,.,.
Cc1ccc(C)c(Cn2nnc3c(=O)[nH]c(C4CCCN(C(=O)C5CCC5)C4)nc32)c1 (stereo not given),i,-0.0081,1.3,1.89,2.37,-9.5
COc1cc(C2C(C#N)=C(N)Oc3cc(C)oc(=O)c32)ccc1OC(=O)N1CCOCC1 (stereo not given),i,.,.,1.03,-3.72*,7.1
COC(=O)[C@@H](NC(=O)Nc1ccccc1F)C(C)C,i,1.62*,1.47,-1.2,-0.00874,7.9
NC(=O)CNC(=O)[C@@H]1CC2(CC(c3cccc(Br)c3)=NO2)CN1C(=O)c1ccc(Br)cc1 (stereo not given in full),.,.,.,2.23*,.,.
COc1ccccc1S(=O)(=O)Cc1ccc(C(=O)N2CCCC2)o1,i,0.208,-0.986,-0.152,0.231,14.5
CCOC(=O)c1cc2c(=O)n3cccc(C)c3nc2n(C)c1=N,.,0.709,0.00966,.,.,.
C=CCN1C(=O)[C@]2(c3ccccc31)C1CCCC=C1C(C#N)=C(N)C2(C#N)C#N (stereo not given in full),.,.,.,0.428,.,.
COc1ccc(N2CCN(CCNC(=O)c3ccc(NC(=O)C4CCCO4)cc3)CC2)cc1 (stereo not given),.,-0.0134,-2.79*,-0.584,-0.117,6.5
O=C(CSc1ncnc2sc3c(c12)CCCC3)Nc1ccccc1Cl,i,.,.,.,.,.
Cc1ccc2nc(Nc3ncc4c(n3)CCCC4=O)nc(C)c2c1,i,-2.74*,0.354,.,-0.37,7.3
COc1cccc(-c2cc(C(F)(F)F)nc(-n3cncn3)n2)c1,i,-1.34,-0.239,3.31*,2.51,16.5
Cc1c(C(=O)c2ccc(Cl)cc2Cl)cnc2cc3c(cc12)OCO3,.,.,.,-8.46*,.,.
CCc1[nH]nc2c1C(c1ccc(Br)s1)C(C#N)=C(N)O2 (stereo not given),i,2.5*,-0.237,1.18,.,.
COc1ccc(N2C(C(C)=O)=NN(c3ccccc3)C2c2cccs2)cc1 (stereo not given),.,.,.,1.38*,.,.
O=C1Nc2ccc(I)cc2/C1=C/c1cc(Br)c(O)c(Br)c1,+,.,.,.,.,.
COc1ccc(C(=O)Nc2cc(OC)cc(OC)c2)cc1,.,0.124,-0.369,1.72*,-1.67,.
CCN(CC)S(=O)(=O)c1cc(C(=O)Nc2nnc(-c3ccccc3)s2)ccc1C,i,.,.,.,.,.
CC1CCCN(c2c([N+](=O)[O-])c(=O)oc3ccccc23)C1 (stereo not given),.,.,.,-2.72*,.,.
CCCCc1ccc(NC(=O)c2cc3ccccc3o2)cc1,i,.,.,.,.,.
CC(=O)c1cnc(Nc2nc(C)c3ccc(C)cc3n2)nc1C,i,0.0954,0.24,0.653,0.943,8.5
CSc1nnc2c3c4c(sc3c(=O)n(-c3ccccc3)n12)CC(C)(C)OC4,i,0.0489,0.83,0.713,5.87*,22.3
COc1ccc2nc(NC(=O)C3CCN(S(=O)(=O)c4cnc[nH]4)CC3)sc2c1,i,-0.929,0.695,1.97*,-4.85*,14.5
SMILES,BAP1 inh,M1 antag,M1 ag,DAT uptake mod,D1 allo mod,HEK293 NFkB inh
Nc1ccc(N2CCN(C(=O)c3cccs3)CC2)cc1,.,.,.,0.268,.,.
C/C(Cl)=C/CSc1nc2c(c(=O)[nH]c(=O)n2C)n1C(C)C,i,0.199,-0.103,-0.0254,7.92*,10.4
COc1cccc(-c2cc(C(=O)N3CCCCCC3)no2)c1,i,-0.672,0.837,2.4,-4.85*,-33.1
Cc1cccc(C)c1NC1=NC2(CCCCC2)N=C(N)N1,i,-1.23,-0.0142,0.00228,1.15,5.4
Cc1ccc(OCC(=O)Nc2ccc(N(C)C)cc2)cc1,i,-0.355,-1.56,0.0282,-0.942,7.1
COc1ccccc1/C=N/NC(=O)CC(=O)Nc1ccc(Cl)c(Cl)c1,.,.,.,-0.00839,.,.
CCOc1ccc(NC(=O)c2cccc([N+](=O)[O-])c2C)cc1,i,.,.,.,.,.
Cc1cc(/C=N\NC(=O)CC(=O)NC2CCCCC2)c(C)n1-c1ccc(Cl)c(Cl)c1,.,.,.,-3.71*,.,.
O=C(CC1Nc2ccccc2NC1=O)c1ccccc1 (stereo not given),i,-0.761,3.91*,-0.876,-1.45,-21.7
COc1ccc(-c2nnn(CC(=O)N(Cc3cccs3)C(C)C(=O)NC3CCCC3)n2)cc1OC (stereo not given),i,-1.49,-0.307,-0.448,4.03*,21.7
COc1ccc2c(c1)C(=O)N(c1ccccc1)C(=O)C2,.,.,.,-0.528,.,.
Cc1ccccc1NC(=O)N1CCCC(c2nc(-c3ccc(F)cc3)no2)C1 (stereo not given),i,-0.605,-1.56,3.05*,-0.179,5.5
COc1ccc(-c2[nH]c(-c3ccc4c(c3)OCO4)nc2-c2ccccc2)cc1,.,.,.,-1.73,.,.
COC(=O)c1c(NC(=O)Cc2cccs2)sc2c1CCCC2,i,0.505,0.667,-0.0128,2.74*,12.5
CC(=O)Nc1ccc(N2CCN(C(=O)c3cccs3)CC2)cc1,i,0.436,-0.533,-8.23*,0.0112,10.2
O=C(Nc1ccc(Br)cc1)c1ccc2c(c1)C(=O)N(c1cccc([N+](=O)[O-])c1)C2=O,i,.,.,.,.,.
CC(C)N(CCNS(=O)(=O)c1ccc(Cl)cc1)C(C)C,.,.,.,2.95*,.,.
c1ccc(Cc2nnc3sc(-c4ccc5c(c4)OCO5)nn23)cc1,.,0.0474,0.752,0.0724,6.21*,17.1
O=C(Nc1nc2ccccc2n1CCOc1ccccc1)c1ccco1,i,-0.497,0.000408,2.28*,0.0327,-1.3
CC12COC3(C(=O)Nc4cccc(Cl)c4)CC1CCC32C (stereo not given),i,.,.,.,.,.
Cc1cc(=O)oc2[nH]c(=S)[nH]c(=O)c12,i,.,.,.,.,.
O=C(Nc1nc2ccccc2n1CCN1CCCCC1)c1ccco1,i,0.342,-0.198,0.971*,-1.27,-3.1
CCN1CCN(CCCNC(=O)C2c3ccccc3C(=O)N(C)C2c2ccc(OC)cc2)CC1 (stereo not given),i,0.162,-0.23,-1.36,0.53,7.4
OC1CCN(c2c3c(nc4cc(-c5ccc(F)cc5)nn24)CCC3)CC1,.,.,.,1.46,.,.
FC(F)(F)c1cc(-c2ccco2)nc(NCc2cccs2)n1,.,1.52,-0.325,0.00976,.,10.3
CCCCNC(=O)C1c2ccccc2C(=O)N(c2ccc(OC)cc2)C1c1ccc(OC)cc1 (stereo not given),.,.,.,-7.84*,.,.
